# In ChEMBL document CHEMBL1240445, “Synthesis, antioxidant and DNA cleavage activities of novel indole derivatives” (Eur J Med Chem, 2010):
# Activity calls are given as the source filed them. The calls are words filed in the database; no cut-off is given here.
# What was measured:
# Nucleic Acid = assay: cleavage of Escherichia coli DNA by agarose gel electrophoresis; assay type: nucleic-acid assay
# Procedure, shortened: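 Genomic DNA from E. coli grown 24 h at 37 °C in nutrient broth, isolated by SDS lysis, phenol and chloroform:isoamyl alcohol extraction, ethanol precipitation. Samples (1 mg/ml stock in DMF) added to DNA, incubated 2 h at 37 °C, mixed 1:1 with bromophenol blue, run on agarose gel in TAE beside DNA marker, 50 V for 30 min.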
# [1] = tested on: Radical scavenging activity; assay: Antioxidant activity assessed as DPPH radical scavenging activity; assay type: functional
# Procedure, shortened: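 DPPH method: 10, 50 and 100 µg sample or BHA brought to 100 µl with MeOH, plus 5 mL 0.1 mM methanolic DPPH, shaken, left 20 min at 27 °C; absorbance at 517 nm versus control lacking sample. % scavenging = [(control OD − sample OD)/control OD] × 100.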
# [2] = Antioxidant activity assessed as ferric reduction; assay type: functional
# Procedure, shortened: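 Reducing power: sample with 200 mmol/L sodium phosphate buffer (pH 6.6) and 2.5 mL 1% potassium ferricyanide, held 50 °C for 20 min, then 2.5 mL 10% (w/v) trichloroacetic acid added.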
# [3] = Antioxidant activity assessed as equivalence of ascorbic acid; assay type: functional
# Procedure, shortened: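 Phosphomolybdenum total antioxidant capacity: 10, 50 and 500 µg sample mixed with 1.9 mL reagent (0.6 M sulfuric acid, 28 mM sodium phosphate, 4 mM ammonium molybdate), heated 95 °C for 90 min, cooled; absorbance at 695 nm against blank. Expressed as ascorbic acid equivalents from an ascorbic acid standard graph.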
SMILES,Activity (Nucleic Acid),Activity [1],Activity [2],Activity [3]
O=C1NC(=O)C(=C(/C=C/c2c(-c3ccccc3)[nH]c3ccc(Cl)cc23)c2ccccc2)C(=O)N1,Active,Active,–,–
Cc1ccc(C(/C=C/c2c(-c3ccccc3)[nH]c3ccc(C)cc23)=C2C(=O)NC(=O)NC2=O)cc1,Active,–,–,–
O=C1NC(=O)C(=C(/C=C/c2c[nH]c3ccccc23)c2ccccc2)C(=O)N1,Active,–,Active,Active
O=C1NC(=O)C(=C(/C=C/c2c[nH]c3ccccc23)c2ccc(Cl)cc2)C(=O)N1,Active,–,Active,Active
Cc1ccc2[nH]c(-c3ccccc3)c(/C=C/C(=C3C(=O)NC(=O)NC3=O)c3ccccc3)c2c1,Active,–,–,–
Cc1ccc2[nH]c(-c3ccccc3)c(/C=C/C(=C3C(=O)NC(=O)NC3=O)c3ccc(Cl)cc3)c2c1,Active,–,–,–
Cc1ccc(C(/C=C/c2c[nH]c3ccccc23)=C2C(=O)NC(=O)NC2=O)cc1,Active,–,Active,Active
O=C1NC(=O)C(=C(/C=C/c2c(-c3ccccc3)[nH]c3ccc(Cl)cc23)c2ccc(Cl)cc2)C(=O)N1,Active,Active,–,–
Cc1ccc(C(/C=C/c2c(-c3ccccc3)[nH]c3ccc(Cl)cc23)=C2C(=O)NC(=O)NC2=O)cc1,Active,Active,–,–
